Numbered stars: 1 amine (or outer) side, 2 acyl side, 3 side chain; on linkers, the order of the positions; unused ones are H or OH. Bridge positions count the residues as written; N and C are the ends. Square brackets hold non-standard residues; d marks the D form. Peptide text beside a SMILES is read from it. I, II: the chains in the order shown. X3 = CN(CCCNC(=O)CCNC(=O)CCSCC(=O)[*:1])CCCNC(=O)CCNC(=O)CCSCC(=O)[*:2]; X1 = O=C(C(=O)[*:2])[C@H](Cc1ccc(O)cc1)N[*:1]; NMeL = CN[C@@H](CC(C)C)C(=O)O; Sar = CNCC(=O)O
Columns and labels:
[1] = biological target: T1, IgG receptor FcRn large subunit p51 (Homo sapiens, UniProt P55899); test: Ratio of QRF-Asp-TGHFGGLYP-Lys-NGP IC50 to compound IC50 for soluble human FcRn
T1 sequence (P55899 whole entry): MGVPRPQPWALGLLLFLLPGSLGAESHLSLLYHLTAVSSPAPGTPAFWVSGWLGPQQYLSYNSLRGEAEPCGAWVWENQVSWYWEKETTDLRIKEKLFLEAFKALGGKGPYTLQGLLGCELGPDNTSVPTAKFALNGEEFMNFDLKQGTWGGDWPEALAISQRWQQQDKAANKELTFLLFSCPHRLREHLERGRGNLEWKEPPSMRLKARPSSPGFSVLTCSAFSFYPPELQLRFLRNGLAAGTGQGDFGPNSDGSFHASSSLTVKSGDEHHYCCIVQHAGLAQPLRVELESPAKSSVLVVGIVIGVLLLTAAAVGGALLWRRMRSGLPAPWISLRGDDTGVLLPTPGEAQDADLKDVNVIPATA

[2] = biological target: T1, IgG receptor FcRn large subunit p51; test: Binding affinity to soluble human FcRn at pH 7.4 by surface plasmon resonance assay
Procedure, shortened: (§1)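 shFcRn was amine-coupled to a CM5 dextran chip, and peptide dilutions were run at pH 6 or pH 7.4 on a Biacore 3000 or T100. The equilibrium response was plotted against concentration and fitted to a steady-state affinity model to give Kd.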

[3] = biological target: T1, IgG receptor FcRn large subunit p51; test: Inhibition of IgG binding to soluble human FcRn after 2 hrs by competition ELISA
[4] = biological target: T1, IgG receptor FcRn large subunit p51; test: Binding affinity to soluble human FcRn at pH 6 by surface plasmon resonance assay; procedure, shortened: as §1

Row | Ratio IC50 [1] | Kd [2] [nM] | IC50 [3] [nM] | Kd [4] [nM] | Compound
1 | 9.2 | – | – | – | CC(C)C[C@H]1C(=O)N[C@@H](Cc2ccc(O)cc2)C(=O)C(=O)N2CCC[C@H]2C(=O)N[C@H](C(=O)N[C@@H](CC(N)=O)C(=O)NCC(=O)N2CCC[C@H]2C(N)=O)CCCCNC(=O)C[C@H](NC(=O)[C@H](Cc2ccccc2)NC(=O)CSCCC(=O)NCCC(=O)NCCCN(C)CCCNC(=O)CCNC(=O)CCSCC(=O)N[C@@H](CCC(N)=O)C(=O)N[C@@H](CCCNC(=N)N)C(=O)N[C@@H](Cc2ccccc2)C(=O)N[C@H]2CC(=O)NCCCC[C@@H](C(=O)N[C@@H](CC(N)=O)C(=O)NCC(=O)N3CCC[C@H]3C(N)=O)NC(=O)[C@@H]3CCCN3C(=O)C(=O)[C@H](Cc3ccc(O)cc3)NC(=O)[C@H](CC(C)C)N(C)C(=O)CN(C)C(=O)CNC(=O)[C@H](Cc3ccccc3)NC(=O)[C@H](Cc3c[nH]cn3)NC(=O)CNC(=O)[C@H]([C@@H](C)O)NC2=O)C(=O)N[C@@H]([C@@H](C)O)C(=O)NCC(=O)N[C@@H](Cc2c[nH]cn2)C(=O)N[C@@H](Cc2ccccc2)C(=O)NCC(=O)N(C)CC(=O)N1C (I: QRFDTGHFG[Sar][NMeL][X1]PKNGP-NH2 / II: FDTGHFG[Sar][NMeL][X1]PKNGP-NH2; lactam I:4-I:14, II:2-II:12; linker I:N-II:N via X3)
2 | – | 950 | 1100 | 150 | CC(=O)N[C@@H](CCCNC(=N)N)C(=O)N[C@@H](Cc1ccccc1)C(=O)N[C@@H]1C(=O)N(C)[C@@H](C)C(=O)NCC(=O)N[C@@H](Cc2cnc[nH]2)C(=O)N[C@@H](Cc2ccccc2)C(=O)N[C@H]2CCCN(CC(=O)N(C)[C@@H](CC(C)C)C(=O)N[C@@H](Cc3ccc(O)cc3)C(=O)C(=O)N3CCC[C@H]3C(=O)N[C@H](C(N)=O)CSSC1(C)C)C2=O
3 | 37 | – | 600 | – | CC(C)C[C@H]1C(=O)N[C@@H](Cc2ccc(O)cc2)C(=O)C(=O)N2CCC[C@H]2C(=O)N[C@H](C(=O)N[C@@H](CC(N)=O)C(=O)NCC(=O)N2CCC[C@H]2C(N)=O)CCCCNC(=O)C[C@H](NC(=O)[C@H](Cc2ccccc2)NC(=O)CSCCC(=O)NCCCN(CCCNC(=O)CCSCC(=O)N[C@@H](CCC(N)=O)C(=O)N[C@@H](CCCNC(=N)N)C(=O)N[C@@H](Cc2ccccc2)C(=O)N[C@H]2CC(=O)NCCCC[C@@H](C(=O)N[C@@H](CC(N)=O)C(=O)NCC(=O)N3CCC[C@H]3C(N)=O)NC(=O)[C@@H]3CCCN3C(=O)C(=O)[C@H](Cc3ccc(O)cc3)NC(=O)[C@H](CC(C)C)N(C)C(=O)CN(C)C(=O)CNC(=O)[C@H](Cc3ccccc3)NC(=O)[C@H](Cc3c[nH]cn3)NC(=O)CNC(=O)[C@H]([C@@H](C)O)NC2=O)CC(=O)NCC(=O)O)C(=O)N[C@@H]([C@@H](C)O)C(=O)NCC(=O)N[C@@H](Cc2c[nH]cn2)C(=O)N[C@@H](Cc2ccccc2)C(=O)NCC(=O)N(C)CC(=O)N1C
4 | – | 170 | 520 | 31 | CC(=O)N[C@@H](CCCNC(=N)N)C(=O)N[C@@H](Cc1ccccc1)C(=O)N[C@@H]1C(=O)N[C@@H]([C@@H](C)O)C(=O)NCC(=O)N[C@@H](Cc2c[nH]cn2)C(=O)N[C@@H](Cc2ccccc2)C(=O)NCC(=O)N(C)CC(=O)N(C)[C@@H](CC(C)C)C(=O)N[C@@H](Cc2ccc(O)cc2)C(=O)C(=O)N2CCC[C@H]2C(=O)N[C@H](C(N)=O)CSSC1(C)C
5 | – | 37000 | 40000 | 5300 | CC(=O)N[C@@H](CCC(N)=O)C(=O)N[C@@H](CCCNC(=N)N)C(=O)N[C@@H](Cc1ccccc1)C(=O)N[C@H]1CSSC[C@@H](C(=O)N[C@@H](CC(N)=O)C(=O)NCC(=O)N2CCC[C@H]2C(N)=O)NC(=O)[C@@H]2CCCN2C(=O)C(=O)[C@H](Cc2ccc(O)cc2)NC(=O)[C@H](CC(C)C)NC(=O)CNC(=O)CNC(=O)[C@H](Cc2ccccc2)NC(=O)[C@H](Cc2cnc[nH]2)NC(=O)CNC(=O)[C@H]([C@@H](C)O)NC1=O
